In the library only some 2.1% were active in any assay of this set; here they are far more common.
CRFR2-BP antag = CRF-BP/CRF-R2 complex antagonism; HEK293 CRF-R2/CRF-BP, CRF-induced calcium fluorescence; AID 588475; actives 0.59% (n = 350,000); inhibition, % at 11.8 µM;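 active means inhibition of the ligand-induced calcium signal above about 50% at the single tested concentration, limit read from the data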
zfTRPN1 agonist = zebrafish TRPN1 (NompC) channel agonism | HEK293 zebrafish TRPN1-YFP, Fluo-8 calcium fluorescence; 100% = response to 87 µM carbachol | activation, % at 3 µM | actives 0.18% (n = 220,000);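 active means activation above its plate's cutoff, the mean activation of test wells on that plate plus 3 SD, cut at about 19% in these data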
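Material – zebrafish TRPN1-YFP in HEK293 cells · Doses – 3 µM single point · Schedule – dye 1 h 37 °C plus 30 min RT · Signal – Fluo-8 calcium fluorescence, excitation 470-495 nm, emission 515-575 nm · Read-out – % activation versus carbachol response · Control set – carbachol high, DMSO low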
IMP-1 inh-1 = inhibitors of Pseudomonas aeruginosa IMP-1 metallo-beta-lactamase; purified IMP-1, nitrocefin hydrolysis, epi-absorbance fluorescence; inhibition, % at 5.6 µM; actives 0.45% (n = 290,000); AID 1556;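 active means inhibition above the mean plus 3 SD of all compounds in the same screening run, cut at about 4.5% in these data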
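System: Purified recombinant IMP-1 metallo-beta-lactamase enzyme | Measured by: Fluorescence quenching readout, ex 480/em 530 nm | Replication: Singlicate | Incubation: 15 min preincubation plus 25 min reaction at 25 °C | Evaluation: Percent inhibition from optical density relative to buffer-blank wells | Benchmarks: DMSO with and without IMP-1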
VIM-2 inhibitor = inhibitors of Pseudomonas aeruginosa VIM-2 metallo-beta-lactamase. actives 0.89% (n = 290,000). AID 1527. inhibition, % at 5.6 µM. purified VIM-2, nitrocefin hydrolysis, epi-absorbance fluorescence;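 active means inhibition above the mean of all tested compounds plus 3 SD, cutoff set per screening run, cut at about 7.5% in these data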;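 further: red hydrolysis product quenches plate fluorescence so inhibitors raise well fluorescence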
TRPML3 ag = activates the human TRPML3 channel; HEK293 TRPML3-YFP, Fluo-8 calcium fluorescence; 100% = the carbachol control signal; activation, % at 3 µM; actives 0.29% (n = 220,000);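 active means activation above its plate's cutoff, the mean activation of the plate's test wells plus 3 SD, cut at about 12% in these data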
Target sequence (Q8TDD5 whole entry, looked up): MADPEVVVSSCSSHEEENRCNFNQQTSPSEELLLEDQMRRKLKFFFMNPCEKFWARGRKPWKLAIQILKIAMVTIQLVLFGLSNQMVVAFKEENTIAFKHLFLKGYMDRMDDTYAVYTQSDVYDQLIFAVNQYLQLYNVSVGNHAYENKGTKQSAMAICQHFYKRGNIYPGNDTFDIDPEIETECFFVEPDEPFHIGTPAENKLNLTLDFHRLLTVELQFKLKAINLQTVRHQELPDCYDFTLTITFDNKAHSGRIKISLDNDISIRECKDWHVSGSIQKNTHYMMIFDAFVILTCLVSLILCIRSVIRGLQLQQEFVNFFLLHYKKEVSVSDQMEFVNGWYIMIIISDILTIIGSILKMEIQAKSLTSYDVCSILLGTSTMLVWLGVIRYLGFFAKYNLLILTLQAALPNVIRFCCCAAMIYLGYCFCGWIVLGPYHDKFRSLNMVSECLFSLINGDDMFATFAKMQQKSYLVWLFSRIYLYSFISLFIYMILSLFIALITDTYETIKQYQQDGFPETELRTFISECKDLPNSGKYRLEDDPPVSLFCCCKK
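Test system: TRPML3-YFP stable HEK293 cells. Doses: single point at 3 µM. Incubation: dye loading 1 h 37 °C then 30 min ambient, 125 s read. Signal: Fluo-8 calcium dye fluorescence, ex 470-495, em 515-575 nm. Measure: percent activation from peak-to-basal fluorescence ratio, scaled between DMSO and carbachol.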
CRFR2-BP ag = agonists of human CRF-binding protein/CRF-R2 receptor complex; activation, % at 13.2 µM; HEK293 CRF-R2/CRF-BP, calcium dye fluorescence (FLIPR); percent of saturating CRF peptide response; actives 0.46% (n = 350,000);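 active means activation of at least 50%, plus an integration ratio under a set limit after plate pattern correction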
IMP-1 inh-2 = IMP-1 inhibition, counter-screen for VIM-2 inhibitors; shares compounds with VIM-2 inhibitor; purified IMP-1, nitrocefin hydrolysis, epi-absorbance fluorescence; inhibition, % at 5.6 µM; 1,300 tested, under 10 active; AID 1856; call rule not given here
VIM-2 FRET ctr = counter-screen for VIM-2 inhibitors: epi-absorbance artifacts via FRET | inhibition, % at 5.6 µM | actives 23% (n = 1,300) | shares compounds with VIM-2 inhibitor | purified VIM-2, CCF2 FRET substrate hydrolysis | AID 1857;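 active means inhibition above the mean of all tested compounds plus 3 SD, cut at about 19% in these data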
TEM-1 inh = TEM-1 inhibition, counter-screen for VIM-2 inhibitors; inhibition, % at 5.6 µM; Purified TEM-1, nitrocefin hydrolysis, epi-absorbance fluorescence; shares compounds with VIM-2 inhibitor; actives 3% (n = 1,300); AID 1866;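 active means inhibition above that campaign's mean inhibition plus 3 SD, cut at about 0.46% in these data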
VIM-2 confirm 2 = confirmation of P. aeruginosa VIM-2 metallo-beta-lactamase inhibitors. shares compounds with VIM-2 inhibitor. purified VIM-2, nitrocefin hydrolysis, epi-absorbance. inhibition, % at 5.6 µM. actives 96% (n = 1,300);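 active means inhibition of the VIM-2 beta-lactamase enzyme above about 11% from the earlier first-round screen, limit read from the data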
Of the large screens only hits and unclear results are named; the others gave an inactive call (follow-up assays come after a bar, where shown).

O=C(OCCN1C(=O)c2ccccc2C1=O)c1ccco1	none
NNC(=S)Nc1cccc(-c2n[nH]c(=S)o2)c1	VIM-2 inhibitor 14.8 | IMP-1 inh-2 inactive | VIM-2 FRET ctr 18.5 | TEM-1 inh inactive | VIM-2 confirm 2 9.2
CCCCc1cc(=O)oc2cc(C)cc(OCC(=O)NCCN3CCOCC3)c12	none (no result: zfTRPN1 agonist, TRPML3 ag)
CC(C)(C)c1ccc(S(=O)(=O)N2CCN(c3ccccn3)CC2)cc1	none (no result: zfTRPN1 agonist, TRPML3 ag)
Cc1cccc(-c2n[nH]c(=S)n2-c2ccccc2)c1[N+](=O)[O-]	VIM-2 inhibitor 34.0 | IMP-1 inh-2 inactive | VIM-2 FRET ctr 61.7 | TEM-1 inh inactive | VIM-2 confirm 2 44.4
Cc1cc(OC(C)C(=O)NCCCn2ccnc2)c2c(C)c(C)c(=O)oc2c1 (stereo not drawn)	VIM-2 inhibitor 64.2 (no result: zfTRPN1 agonist, TRPML3 ag) | IMP-1 inh-2 inactive | VIM-2 FRET ctr inactive | TEM-1 inh inactive | VIM-2 confirm 2 74.0
CCc1cc(=O)oc2cc(C)cc(OCC(=O)NCCCn3ccnc3)c12	VIM-2 inhibitor 51.4 (no result: zfTRPN1 agonist, TRPML3 ag) | IMP-1 inh-2 inactive | VIM-2 FRET ctr inactive | TEM-1 inh inactive | VIM-2 confirm 2 61.4
CC1CN(C(=O)COC(=O)c2cc(=O)[nH]c3ccccc23)CC(C)O1 (stereo not drawn)	none (no result: zfTRPN1 agonist, IMP-1 inh-1, VIM-2 inhibitor, TRPML3 ag)
Cc1cc(OCC(=O)NCCN2CCOCC2)c2c(C)c(C)c(=O)oc2c1	VIM-2 inhibitor 19.1 (no result: zfTRPN1 agonist, TRPML3 ag) | IMP-1 inh-2 inactive | VIM-2 FRET ctr inactive | TEM-1 inh inactive | VIM-2 confirm 2 29.2
COc1ccc(Cc2nc3ccc(C(=O)NCc4ncc(C)[nH]4)cc3o2)cc1OC	VIM-2 inhibitor 38.0 (no result: zfTRPN1 agonist, TRPML3 ag) | IMP-1 inh-2 inactive | VIM-2 FRET ctr inactive | TEM-1 inh inactive | VIM-2 confirm 2 50.2
O=C(O)C(NC(=O)c1ccccc1)=C(Cl)Cl	VIM-2 inhibitor 23.1 | IMP-1 inh-2 inactive | VIM-2 FRET ctr 44.1 | TEM-1 inh inactive | VIM-2 confirm 2 24.7
O=C(NC(=S)NCC1CCCO1)c1ccccc1Br (stereo not drawn)	VIM-2 inhibitor 27.9 | IMP-1 inh-2 inactive | VIM-2 FRET ctr 52.0 | TEM-1 inh inactive | VIM-2 confirm 2 36.0
O=C(O)COc1ccc(/C=C2/SC(=S)N(Cc3ccccc3)C2=O)cc1	none (no result: zfTRPN1 agonist, TRPML3 ag)
CCN(C(=O)c1ccc(S(=O)(=O)N2CCOCC2)cc1)C1CCS(=O)(=O)C1 (stereo not drawn)	none (no result: zfTRPN1 agonist, IMP-1 inh-1, VIM-2 inhibitor, TRPML3 ag)
c1cc(C2CCN(Cc3nc(-c4ccc5c(c4)OCO5)no3)CC2)ccn1	none
CC(OC(=O)Cc1n[nH]c(=O)c2ccccc12)C(=O)Nc1ccc(F)cc1Cl (stereo not drawn)	none (no result: zfTRPN1 agonist, IMP-1 inh-1, VIM-2 inhibitor, TRPML3 ag)
Cc1c(N2C(=O)/C(=C\c3cccc4ccccc34)SC2=S)c(=O)n(-c2ccccc2)n1C	VIM-2 inhibitor 62.1 | IMP-1 inh-2 inactive | VIM-2 FRET ctr 32.9 | TEM-1 inh inactive | VIM-2 confirm 2 29.5
COc1ccc(OC)c(NC(=O)c2sc3nc(Cc4ccccc4)cc(C(F)(F)F)c3c2N)c1	none
Cc1cc(OCC(=O)NCCCn2ccnc2)c2c(C)c(C)c(=O)oc2c1	VIM-2 inhibitor 79.8 (no result: zfTRPN1 agonist, TRPML3 ag) | IMP-1 inh-2 inactive | VIM-2 FRET ctr inactive | TEM-1 inh inactive | VIM-2 confirm 2 85.0
Cc1c(Cl)c(-c2n[nH]c(=S)n2-c2ccccc2)nn1C	VIM-2 inhibitor 19.3 | IMP-1 inh-2 inactive | VIM-2 FRET ctr 44.1 | TEM-1 inh inactive | VIM-2 confirm 2 26.5
COc1cccc(-c2cc(C(F)(F)F)c3c(N)c(C#N)sc3n2)c1	none (no result: CRFR2-BP antag, CRFR2-BP ag)
CC(C)CC(=O)N1CCC(N(CCc2ccccc2)Cc2ccccc2)CC1	none (no result: zfTRPN1 agonist, TRPML3 ag)

Screening data: PubChem BioAssay, several laboratories
